RBBP9 inhibitor – inhibitors of human serine hydrolase RBBP9. AID 1515. O75884. inhibition, % at 7.94 µM. recombinant RBBP9, FP-Rh probe fluorescence polarization. actives 0.2% (n = 220,000);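 active = inhibition above the campaign mean of all tested compounds plus 3 SD, cut at about 14% in these data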;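 note: plate controls were DMSO wells with RBBP9 for no effect and wells lacking RBBP9 protein for full effect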
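System: RBBP9 protein | Quantity: 2.5 µM RBBP9 dispensing solution, before mixing | Reagent: FP-Rh probe, 375 nM dispensing solution | Timing: Enzyme-compound preincubation 30 min, then probe labeling 45 min, 25 °C | Measured by: Fluorescence polarization | Read-out: % inhibition | Replication: One well per compound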
PP1 inh – blocks human PP1-alpha phosphatase, a PP5 counter-screen; inhibition, % at 6.7 µM; purified PP1alpha, OMFP fluorescence; AID 2235; actives 0.9% (n = 320,000); P62136;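 active = inhibition above the mean inhibition of all tested compounds plus 3 SD, computed separately for each screening campaign, cut at about 15% in these data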
Target sequence (P62136 whole entry, looked up): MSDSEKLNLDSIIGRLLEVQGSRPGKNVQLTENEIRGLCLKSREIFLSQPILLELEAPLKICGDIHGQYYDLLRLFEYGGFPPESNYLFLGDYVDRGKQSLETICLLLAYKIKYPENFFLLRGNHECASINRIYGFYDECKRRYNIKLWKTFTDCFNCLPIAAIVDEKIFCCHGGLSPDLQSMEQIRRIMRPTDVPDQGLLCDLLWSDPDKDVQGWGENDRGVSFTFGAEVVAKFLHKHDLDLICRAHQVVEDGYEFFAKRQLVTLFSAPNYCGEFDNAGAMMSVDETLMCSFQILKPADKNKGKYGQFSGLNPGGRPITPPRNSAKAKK
PKD1 inh – inhibitors of human PKD1 kinase. Q15139. PKD1 kinase fluorescence polarization assay. inhibition, % (no concentration beside the values). actives 0.056% (n = 200,000); in the data active = inhibition above about 50%
PP5 inh – inhibitors of human protein phosphatase 5 (PP5) | P53041 | purified PP5c, OMFP substrate fluorescence | inhibition, % at 6.7 µM | actives 0.18% (n = 320,000);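 active = inhibition above the campaign's mean inhibition across all tested compounds plus 3 SD, cut at about 9.5% in these data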;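 note: 0% = DMSO only and 100% = 100 µM cantharidin control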
p97 ATPase inh – inhibitors of human p97 ATPase; inhibition, % at 8 µM; recombinant p97 ATPase, Kinase-Glo ATP luminescence, 3 h; AID 1481; actives 0.42% (n = 220,000); in the data active = inhibition above about 15%;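 note: 0% = DMSO vehicle and 100% = wells lacking enzyme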
Hsp70 activator – switches on Hsp70 transcription | HeLa Hsp70 promoter luciferase reporter, luminescence; scaled: vehicle 0, proteasome-inhibitor control 100% | activation, % at 10 µM | actives 0.04% (n = 200,000) | AID 1203;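 active = activation above the mean across all tested compounds plus 3 SD, cutoff set per campaign, cut at about 5.5% in these data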;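 note: 100% = MG132 at 30 µM as the positive control and 0% = DMSO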
p97 inh conf – confirmation of human p97 ATPase inhibitors. actives 44% (n = 760). inhibition, % at 8 µM. AID 1517. recombinant p97 ATPase, Kinase-Glo ATP luminescence. shares compounds with p97 ATPase inh;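 active = percent inhibition of p97 ATPase above a set limit, the primary screen's mean plus 3 SD, cut at about 15% in these data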;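 note: 0% = DMSO wells and 100% = wells lacking p97 protein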
An asterisk follows results filed as active; x = no result shown. Compounds with a hit are over-represented: about 1.5% of the library has one in this group of screens.

SMILES	RBBP9 inhibitor	PP1 inh	PKD1 inh	PP5 inh	p97 ATPase inh	Hsp70 activator	p97 inh conf
CC1CC(C)CN(CCCNC(=O)Cc2c(C(=O)O)n(C)c3ccccc23)C1 (stereo unspecified)	-11	-4	-4	-1	0	0	x
O=C(Oc1cccc(Nc2ncnc3ccccc23)c1)c1ccccc1Cl	-25	3	6	4	16*	0	25*
CCn1c2ccccc2c2cc(NC(=O)CSc3nccc(=O)[nH]3)ccc21	8	-2	-2	-1	20*	0	29*
CCOC(=O)c1ccc(-c2c(-c3ccc4c(c3)OCO4)noc2C)cc1F	x	1	x	1	x	x	x
C=CCOC(=O)C1=C[C@@H](c2csc3ccccc23)C[C@@H](OCc2ccc(CO)cc2)O1	4	10	-10	5	-3	1	x
CC1=NN(c2ccc(Cl)cc2)C(=O)C1C(c1cccc(O)c1)c1c(C)[nH]n(-c2ccc(Cl)cc2)c1=O (stereo unspecified)	-1	3	0	8	17*	0	8
O=C(O)c1ccc(N=Nc2c(O)[nH]c3ccc(Br)cc23)cc1	x	-2	x	3	x	x	x
O=C(COC(=O)C1CCCCC1)NCCc1ccccc1	-1	x	3	x	2	0	x
CSC1=C(C#N)C(=O)NC(c2ccc(Cl)cc2)S1 (stereo unspecified)	-3	-4	x	-1	18*	x	31*
CCC(=O)Nc1cccc(-n2nnnc2SCC(=O)NCc2ccco2)c1	3	4	4	3	8	0	x
O=C(C[n+]1ccccc1)c1ccc(-c2ccccc2)cc1	-7	2	-1	0	-2	0	x
COc1ccc(NS(=O)(=O)c2cccc(C(=O)NNC(=O)c3ccc(=O)[nH]c3)c2)cc1	x	-3	x	1	x	x	x
N#C/C(=C(/O)CCl)c1nc(-c2ccccc2)cs1	-8	-1	x	-1	40*	x	38*
COc1cc(/C=C/C(=O)OCC(=O)Nc2nnc(-c3ccccc3)o2)cc(OC)c1OC	x	7	x	0	x	x	x
Cc1[nH]n(-c2ccccc2)c(=O)c1/C=C1\C=NN=C1c1ccccc1	-4	2	x	0	18*	x	17*
O=C(CSc1ccc(F)cc1)Nc1ccccc1Br	3	-3	5	1	15*	0	4
CC1=NN(c2ccc(Cl)c(C(=O)O)c2)C(=O)C1	5	-1	-10	2	34*	0	6
Cc1ccn2c(NC3CCCC3)c(-c3ccncc3)nc2c1	-1	-1	5	3	-7	0	x
Cc1ccc(S(=O)(=O)CCC(=O)OCC(=O)c2cc(C)ccc2C)cc1	x	-1	x	-1	x	x	x
O=C(O)C(Cc1ccccc1)N1C(=O)c2cccc3cccc(c23)C1=O (stereo unspecified)	2	3	-1	0	2	0	x
c1ccc(Cn2nnc3c(N4CCCCCC4)ncnc32)cc1	-4	3	-14	2	20*	0	1
COc1ccccc1NC1=C(Cl)C(=O)N(c2ccccc2)C1=O	-7	-2	-7	4	17*	0	27*
CC(C)CC(NC(=O)CC12CC3CC(CC(C3)C1)C2)C(=O)NC1=NCCS1 (stereo unspecified)	-10	-3	-10	0	-2	0	x
COc1ccccc1-c1nnc(NC(=O)C(C)SC2=NCCS2)s1 (stereo unspecified)	-14	5	5	2	17*	0	20*
COc1ccc(N(/N=C2\Sc3ccccc3C2=O)C(C)=O)cc1	-7	x	0	x	22*	0	21*
O=C(Cn1cnc([N+](=O)[O-])n1)N/N=C/c1cc(Cl)ccc1O	1	-1	7	3	5	0	x
O=C1CCN2C=Nc3cccc4ccc1c2c34	-5	-11	36	-6	26*	0	9
Cc1[nH][nH]c(=O)c1C(c1ccc(-c2ccc(C(=O)O)cc2)o1)c1c(C)[nH][nH]c1=O	0	x	14	x	25*	0	10
